In ChEMBL document CHEMBL4219025 (J Med Chem, 2018) one finds IC50 and Activity data, which are given here for eight compounds.

For assay [1], the target named is T1, NAD-dependent protein deacetylase sirtuin-2 (Homo sapiens, UniProt Q8IXJ6).
T1 sequence (Q8IXJ6 whole entry): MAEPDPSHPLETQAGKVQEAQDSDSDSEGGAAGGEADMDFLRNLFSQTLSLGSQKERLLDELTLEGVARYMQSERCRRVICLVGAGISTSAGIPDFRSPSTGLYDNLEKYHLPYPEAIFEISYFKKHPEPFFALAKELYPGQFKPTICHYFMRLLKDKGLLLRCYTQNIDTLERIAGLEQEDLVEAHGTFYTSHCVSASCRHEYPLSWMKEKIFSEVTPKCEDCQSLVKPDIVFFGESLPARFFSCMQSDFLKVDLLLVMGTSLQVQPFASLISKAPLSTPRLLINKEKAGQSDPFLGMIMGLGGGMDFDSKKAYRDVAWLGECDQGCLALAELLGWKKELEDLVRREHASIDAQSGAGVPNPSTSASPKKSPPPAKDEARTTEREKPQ
The assay is described as follows: Inhibition of recombinant human His10-tagged Sirt2 (56 to 356 residues) expressed in Escherichia coli BL21(DE3) using Z-(Ac)Lys-AMC as substrate measured after 4 hrs by high-throughput fluorescence based assay.

For assay [2], the target named is T2, NAD-dependent protein deacetylase sirtuin-1 (Homo sapiens, UniProt Q96EB6).
T2 sequence (Q96EB6 whole entry): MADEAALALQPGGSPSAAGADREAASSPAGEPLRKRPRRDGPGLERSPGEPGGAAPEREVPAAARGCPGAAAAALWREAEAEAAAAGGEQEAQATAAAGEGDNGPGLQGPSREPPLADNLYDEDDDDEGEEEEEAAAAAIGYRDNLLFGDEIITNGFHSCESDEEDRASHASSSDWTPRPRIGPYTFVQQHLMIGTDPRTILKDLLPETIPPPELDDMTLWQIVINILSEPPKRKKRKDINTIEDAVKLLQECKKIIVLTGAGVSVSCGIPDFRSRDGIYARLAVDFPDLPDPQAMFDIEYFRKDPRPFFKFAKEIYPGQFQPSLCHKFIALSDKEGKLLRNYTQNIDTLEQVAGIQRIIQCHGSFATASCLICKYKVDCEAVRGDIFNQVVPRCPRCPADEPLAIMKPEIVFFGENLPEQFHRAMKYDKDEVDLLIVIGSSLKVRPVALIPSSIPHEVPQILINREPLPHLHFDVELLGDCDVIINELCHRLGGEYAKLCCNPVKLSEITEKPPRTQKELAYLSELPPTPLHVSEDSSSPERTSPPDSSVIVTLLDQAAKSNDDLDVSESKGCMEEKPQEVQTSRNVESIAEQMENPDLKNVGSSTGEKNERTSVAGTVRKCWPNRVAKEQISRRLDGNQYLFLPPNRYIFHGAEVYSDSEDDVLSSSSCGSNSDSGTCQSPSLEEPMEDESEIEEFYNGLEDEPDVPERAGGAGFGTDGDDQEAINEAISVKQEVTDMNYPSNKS
The assay is described as follows: Inhibition of recombinant human GST-tagged Sirt1 (133 to 747 residues) using Z-(Ac)Lys-AMC as substrate measured after 4 hrs by high-throughput fluorescence based assay.

Assay [3] has as its target T3, NAD-dependent protein deacetylase sirtuin-3, mitochondrial (Homo sapiens, UniProt Q9NTG7).
T3 sequence (Q9NTG7 whole entry): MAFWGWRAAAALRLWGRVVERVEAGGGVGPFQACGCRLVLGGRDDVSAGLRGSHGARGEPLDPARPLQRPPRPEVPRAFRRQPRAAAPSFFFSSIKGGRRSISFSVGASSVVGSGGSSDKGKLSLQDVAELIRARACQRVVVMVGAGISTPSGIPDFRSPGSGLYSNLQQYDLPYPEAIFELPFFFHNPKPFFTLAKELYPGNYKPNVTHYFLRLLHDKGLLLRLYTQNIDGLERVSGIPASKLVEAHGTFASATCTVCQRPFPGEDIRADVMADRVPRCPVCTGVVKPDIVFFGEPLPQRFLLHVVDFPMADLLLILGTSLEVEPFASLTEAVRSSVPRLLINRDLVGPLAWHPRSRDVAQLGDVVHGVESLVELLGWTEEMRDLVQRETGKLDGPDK
The assay is described as follows: Inhibition of recombinant human His10-tagged Sirt3 (118 to 395 residues) expressed in Escherichia coli BL21(DE3) using Z-(Ac)Lys-AMC as substrate measured after 4 hrs by high-throughput fluorescence based assay.

In assay [4] the target is T4, Protein cereblon/NAD-dependent protein deacetylase sirtuin-2 (Homo sapiens) (UniProt Q8IXJ6+Q96SW2). The assay is described as follows: Induction of cereblon-mediated Sirt2 degradation in human HeLa cells at 0.05 to 5 uM after 4 hrs by Western blot method. Format: cell-based. A digest of the protocol:
(§1)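 HeLa cells in DMEM high glucose with 10% FCS, 37 °C, 5% CO2; 2x10^5 cells per 6-well (endogenous Sirt1/Sirt2) or 2x10^4 EGFP-Sirt2-HeLa per 24-well. Cycloheximide applied before compound (5 µg/ml 6-well, 3 µg/ml 24-well); 4 h default incubation, DMSO controls. Lysed in reducing sample buffer, 10% SDS-PAGE, PVDF, rabbit anti-Sirt2/Sirt1/GAPDH 1:5000, ECL; background-subtracted band intensities normalized to mean control.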
Background: In western blotting, separated proteins are transferred to a membrane and probed.

For assay [5], the target named is T4, Protein cereblon/NAD-dependent protein deacetylase sirtuin-2 (Homo sapiens). The assay is described as follows: Induction of cereblon-mediated Sirt2 degradation in human HeLa cells at 10 uM after 1 to 6 hrs by Western blot method. Format: cell-based. A digest of the protocol: as §1
For assay [6] the target is unchanged. The assay is described as follows: Induction of cereblon-mediated EGFP-fused Sirt2 (unknown origin) degradation expressed in human HeLa cells at 10 uM after 4 hrs in presence of 2-(4,6-dimethylpyrimidin-2-ylthio)-N-(5-(3-((1-(2-methoxyethyl)-1H-1,2,3-triazol-4-yl)methoxy)benzyl)thiazol-2-yl)acetamide and proteosome inhibitor MG132 by Western blot method. Format: cell-based. A digest of the protocol: as §1

Assay [7] has the same target. The assay is described as follows: Induction of cereblon-mediated EGFP-fused Sirt2 (unknown origin) degradation expressed in human HeLa cells at 10 uM after 4 hrs by Hoechst 33342 staining-based fluorescent microscopic method. Format: cell-based. A digest of the protocol: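 Live EGFP-Sirt2-expressing HeLa cells: 2x10^4 cells seeded on glass imaging dishes in complete medium overnight, treated with 10 μM compound for 4 h (DMSO controls), medium switched to phenol red-free DMEM, nuclei stained 0.5 µg/mL Hoechst 33342 for 5 min; confocal live imaging with 40× oil objective.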

Assay [8] shares this target. The assay is described as follows: Induction of cereblon-mediated Sirt2 degradation in human HeLa cells at 10 uM after 2 hrs by Western blot method. Format: cell-based. The essentials:
as §1

For assay [9] the target is unchanged. The assay is described as follows: Induction of cereblon-mediated EGFP-fused Sirt2 degradation in human HeLa cells assessed as increase in tubulin acetlyation at 10 uM after 4 hrs by DAPI dye-based immunofluorescent microscopic analysis. Format: cell-based.
The target is the same in assay [10]. The assay is described as follows: Induction of cereblon-mediated Sirt2 degradation in human HeLa cells after 4 hrs by Western blot method. Format: cell-based. A digest of the protocol:
as §1

The target in assay [11] is Protein cereblon/NAD-dependent protein deacetylase sirtuin-1 (Homo sapiens) (UniProt Q96EB6+Q96SW2). The assay is described as follows: Induction of cereblon-mediated Sirt1 degradation in human HeLa cells at 10 uM after 1 to 6 hrs by Western blot method. Format: cell-based. The essentials:
as §1

Each structure is given as a SMILES string. Activity calls are given as the source filed them. The rule behind the calls is not given here.

T4 sequence (Q96SW2 whole entry, looked up, one chain of several): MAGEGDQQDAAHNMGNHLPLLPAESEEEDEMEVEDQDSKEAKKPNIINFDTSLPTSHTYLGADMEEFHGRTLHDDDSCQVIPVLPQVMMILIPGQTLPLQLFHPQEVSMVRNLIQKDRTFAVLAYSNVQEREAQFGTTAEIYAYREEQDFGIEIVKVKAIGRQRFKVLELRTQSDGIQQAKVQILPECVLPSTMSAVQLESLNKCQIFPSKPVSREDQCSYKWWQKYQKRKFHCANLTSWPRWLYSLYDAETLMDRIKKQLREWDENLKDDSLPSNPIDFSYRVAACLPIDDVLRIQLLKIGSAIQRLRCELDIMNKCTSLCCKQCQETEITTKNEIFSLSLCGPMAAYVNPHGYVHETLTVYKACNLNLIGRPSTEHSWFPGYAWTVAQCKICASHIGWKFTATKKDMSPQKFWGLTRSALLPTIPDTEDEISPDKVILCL
Protein cereblon/NAD-dependent protein deacetylase sirtuin-1 (Homo sapiens), sequence (Q96SW2 whole entry, looked up, one chain of several): as above

With `Cc1cc(C)nc(SCC(=O)Nc2ncc(Cc3cccc(OCc4cn(Cc5ccccc5)nn4)c3)s2)n1`, the results for the IC50 in assay [1], in assay [2] and in assay [3] were 160 nM, greater than 100 µM and greater than 100 µM, respectively.
For the compound `COCCn1cc(COc2cccc(Cc3cnc(NC(=O)CSc4nc(C)cc(C)n4)s3)c2)nn1`, the IC50 (in general, the concentration at which inhibition is half-maximal) in [2] was 100 µM; in assay [3] it was greater than 100 µM. In [4], the result was inactive.
For the compound `C#CCOc1cccc(Cc2cnc(NC(=O)CSc3nc(C)cc(C)n3)s2)c1`, the IC50 in assay [1] is 2400 nM; in assay [2], greater than 100 µM.
As for `Cc1cc(C)nc(SCC(=O)Nc2ncc(Cc3cccc(OCc4cn(CCCCNC(=O)COc5cccc6c5C(=O)N(C5CCC(=O)NC5=O)C6=O)nn4)c3)s2)n1` (stereo not given), the results for the IC50 in assay [1], in [2] and in assay [3] were 250 nM, greater than 100 µM and greater than 100 µM, respectively. In addition, the result in assay [5], in assay [7], in assay [8] and in assay [9] was Active. Besides, the outcome in assay [6] and in assay [11] was inactive. The Activity result in assay [10] was “Dose-dependent effect”.
Take `Cc1cc(C)nc(SCC(=O)Nc2ncc(Cc3cccc4ccc(Cl)cc34)s2)n1`: in assay [2], the half-inhibitory concentration (IC50) is greater than 100 µM.
As to `Cc1cc(C)nc(SCC(=O)Nc2ncc(Cc3cccc(OCc4cn(CCOCCOCCOCCOCCOCCOCCOCCOCCOCCOCCOCCNC(=O)CCCCC5SCC6NC(=O)NC65)nn4)c3)s2)n1` (stereo not given), the values for the IC50 in assay [1], in [2] and in assay [3] were 310 nM, greater than 100 µM and greater than 100 µM, respectively.
Consider `Cc1cc(C)nc(SCC(=O)Nc2ncc(Cc3cccc4ccccc34)s2)n1`, for which the IC50 in assay [2] and in assay [3] was greater than 100 µM in each case.
In the case of `O=C1CCC(N2C(=O)c3ccccc3C2=O)C(=O)N1` (stereo not given), the outcome in [4] was inactive.
